# Data taken from ChEMBL document CHEMBL4619740, “Chalcones bearing a 3,4,5-trimethoxyphenyl motif are capable of selectively inhibiting oncogenic K-Ras signaling” (Bioorg Med Chem Lett, 2020).
# The source made the active and inactive calls. No cut-off for these calls is given here.
# Key:
# GTPase KRas = GTPase KRas (Homo sapiens, UniProt P01116, G12V); assay: Inhibition of GFP-tagged KRAS G12V mutant (unknown origin) expressed in MDCK cells cotransfected with mCherry-CAXX assessed as increase in KRAS G12V-plasma membrane dissociation incubated for 48 hrs by quantitative confocal microscopic method; format: cell-based
# Summary of the method: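 MDCK cells stably co-expressing mGFP-K-RasG12V and mCherry-CAAX (endomembrane marker) treated with a range of compound concentrations for 48h. Cells fixed in 4% paraformaldehyde, imaged by confocal microscopy. PM dissociation scored as the fraction of mCherry-CAAX co-localized with GFP-K-RasG12V (Manders coefficient). IC50 estimated from dose-response plots from three independent experiments.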
# [1] = system: GTPase HRas (Homo sapiens), P01112 [G12V]; assay: Inhibition of GFP-tagged HRAS G12V mutant (unknown origin) expressed in MDCK cells cotransfected with mCherry-CAXX assessed as effect on HRAS G12V-plasma membrane dissociation incubated for 48 hrs by quantitative confocal microscopic method; format: cell-based
# Summary of the method: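 MDCK cells stably co-expressing mGFP-RasG12V (K- or H-) and mCherry-CAAX endomembrane marker treated with a range of concentrations for 48 h, fixed in 4% paraformaldehyde, imaged by quantitative confocal microscopy. Fraction of mCherry-CAAX co-localized with GFP-Ras by Manders coefficient; IC50 for PM dissociation estimated from dose-response plots of three independent experiments.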
# [2] = system: GTPase KRas (Homo sapiens), P01116 [G12V]; assay: Inhibition of GFP-tagged KRAS G12V mutant (unknown origin) expressed in MDCK cells assessed as reduction in Akt phosphorylation level incubated for 48 hrs by Western blot analysis; format: cell-based
# Summary of the method: (§1)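 MDCK cells stably expressing GFP-tagged K-RasG12V or H-RasG12V treated 48 h; lysates immunoblotted with anti-ppERK or anti-pAkt (S473) antibodies, total ERK and Akt as loading controls. Quantified as means ± S.E.M. of three independent experiments versus DMSO-treated cells; one-way ANOVA.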
# [3] = system: GTPase KRas (Homo sapiens), P01116 [G12V]; assay: Inhibition of GFP-tagged KRAS G12V mutant (unknown origin) expressed in MDCK cells assessed as reduction in ERK phosphorylation level incubated for 48 hrs by Western blot analysis; format: cell-based; summary of the method: as §1
# [4] = system: GTPase HRas (Homo sapiens), P01112 [G12V]; assay: Inhibition of GFP-tagged HRAS G12V mutant (unknown origin) expressed in MDCK cells assessed as reduction in Akt phosphorylation level incubated for 48 hrs by Western blot analysis; format: cell-based; summary of the method: as §1
# [5] = system: GTPase HRas (Homo sapiens), P01112 [G12V]; assay: Inhibition of GFP-tagged HRAS G12V mutant (unknown origin) expressed in MDCK cells assessed as reduction in ERK phosphorylation level incubated for 48 hrs by Western blot analysis; format: cell-based; summary of the method: as §1
# [6] = molecular target: GTPase KRas (Homo sapiens) (UniProt P01116); assay: Inhibition of KRAS in human NCI-H358 cells assessed as MARCK phosphorylation level at 1 uM incubated for 48 hrs by Western blot analysis (reference value: 1.00 +/- 0.39); format: cell-based
# [7] = molecular target: GTPase KRas (Homo sapiens) (UniProt P01116); assay: Inhibition of KRAS in human NCI-H358 cells assessed as MARCK phosphorylation level at 5 uM incubated for 48 hrs by Western blot analysis (reference value: 1.00 +/- 0.39); format: cell-based
# [8] = molecular target: GTPase KRas (Homo sapiens) (UniProt P01116); assay: Inhibition of KRAS in human NCI-H358 cells assessed as MARCK phosphorylation level at 10 uM incubated for 48 hrs by Western blot analysis (reference value: 1.00 +/- 0.39); format: cell-based
# [9] = molecular target: GTPase KRas (Homo sapiens) (UniProt P01116); assay: Inhibition of KRAS in human NCI-H358 cells assessed as MARCK phosphorylation level at 25 uM incubated for 48 hrs by Western blot analysis (reference value: 1.00 +/- 0.39); format: cell-based
# [10] = system: GTPase KRas (Homo sapiens), P01116 [G12V]; assay: Inhibition of GFP-tagged KRAS G12V mutant (unknown origin) expressed in MDCK cells assessed as MARCK phosphorylation level at 1 uM incubated for 48 hrs by Western blot analysis (reference value: 1.00 +/- 0.13); format: cell-based
# [11] = system: GTPase KRas (Homo sapiens), P01116 [G12V]; assay: Inhibition of GFP-tagged KRAS G12V mutant (unknown origin) expressed in MDCK cells assessed as MARCK phosphorylation level at 5 uM incubated for 48 hrs by Western blot analysis (reference value: 1.00 +/- 0.13); format: cell-based
# [12] = system: GTPase KRas (Homo sapiens), P01116 [G12V]; assay: Inhibition of GFP-tagged KRAS G12V mutant (unknown origin) expressed in MDCK cells assessed as MARCK phosphorylation level at 10 uM incubated for 48 hrs by Western blot analysis (reference value: 1.00 +/- 0.13); format: cell-based
# [13] = system: GTPase KRas (Homo sapiens), P01116 [G12V]; assay: Inhibition of GFP-tagged KRAS G12V mutant (unknown origin) expressed in MDCK cells assessed as MARCK phosphorylation level at 25 uM incubated for 48 hrs by Western blot analysis (reference value: 1.00 +/- 0.13); format: cell-based
# [14] = system: GTPase KRas (Homo sapiens), P01116 [G12V,S181A]; assay: Inhibition of GFP-tagged KRAS G12V/S181A mutant (unknown origin) expressed in MDCK cells cotransfected with mCherry-CAXX assessed as reduction in KRAS G12V-plasma membrane dissociation incubated for 48 hrs by quantitative confocal microscopic method; format: cell-based
# [15] = molecular target: GTPase KRas (Homo sapiens) (UniProt P01116); assay: Inhibition of KRAS in human NCI-H358 cells assessed as increase in MARCK phosphorylation level incubated for 48 hrs by Western blot analysis
# [16] = system: GTPase KRas (Homo sapiens), P01116 [G12V]; assay: Inhibition of GFP-tagged KRAS G12V mutant (unknown origin) expressed in MDCK cells assessed as increase in MARCK phosphorylation level incubated for 48 hrs by Western blot analysis
# GTPase KRas (Homo sapiens), sequence (P01116 whole entry, looked up): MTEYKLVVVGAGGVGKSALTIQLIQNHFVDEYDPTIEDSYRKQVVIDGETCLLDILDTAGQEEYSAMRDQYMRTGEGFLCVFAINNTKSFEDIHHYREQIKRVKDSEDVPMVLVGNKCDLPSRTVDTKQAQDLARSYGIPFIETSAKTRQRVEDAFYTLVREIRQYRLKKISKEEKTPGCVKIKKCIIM
# GTPase KRas, sequence (P01116 whole entry G12V): as the sequence (P01116 whole entry, looked up) above, with G12V counted along it
# GTPase KRas (Homo sapiens), P01116 [G12V], sequence (P01116 whole entry G12V): as the sequence (P01116 whole entry, looked up) above, with G12V counted along it
# GTPase HRas (Homo sapiens), P01112 [G12V], sequence (P01112 whole entry G12V): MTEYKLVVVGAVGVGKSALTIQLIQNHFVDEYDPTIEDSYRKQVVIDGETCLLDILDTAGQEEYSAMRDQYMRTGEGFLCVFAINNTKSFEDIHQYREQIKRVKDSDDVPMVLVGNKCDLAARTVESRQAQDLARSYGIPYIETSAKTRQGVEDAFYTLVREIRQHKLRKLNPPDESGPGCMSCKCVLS
# GTPase KRas (Homo sapiens), P01116 [G12V,S181A], sequence (P01116 1-164 with tags or gaps G12V,S181A): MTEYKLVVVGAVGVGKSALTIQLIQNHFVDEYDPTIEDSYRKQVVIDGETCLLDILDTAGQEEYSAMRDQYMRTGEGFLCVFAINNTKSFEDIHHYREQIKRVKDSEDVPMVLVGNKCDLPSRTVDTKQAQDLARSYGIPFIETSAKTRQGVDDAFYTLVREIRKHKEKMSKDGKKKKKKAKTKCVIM
smiles,measurement,setting,value
COc1cc(/C=C/C(=O)c2ccc(N)cc2)cc(OC)c1OC,IC50,GTPase KRas,9.17 µM
COc1cc(C(=O)/C=C/c2ccc([N+](=O)[O-])cc2)cc(OC)c1OC,IC50,GTPase KRas,8.2 µM
COc1cc(/C=C/C(=O)c2ccc(N(C)C)cc2)cc(OC)c1OC,IC50,GTPase KRas,7.42 µM
same,inhibition,[1],inactive
COc1cc(C(=O)/C=C/c2c(F)cccc2F)cc(OC)c1OC,IC50,GTPase KRas,7.49 µM
COc1cc(/C=C/C(=O)c2ccc(F)cc2)cc(OC)c1OC,IC50,GTPase KRas,15.9 µM
COc1cc(/C=C/C(=O)c2ccc(Br)cc2)cc(OC)c1OC,IC50,GTPase KRas,24.6 µM
COc1ccc(C(=O)/C=C/c2cc(OC)c(OC)c(OC)c2)cc1,IC50,GTPase KRas,8.29 µM
COc1cc(/C=C/C(=O)c2c(F)cccc2F)cc(OC)c1OC,IC50,GTPase KRas,8.2 µM
COc1cc(/C=C/C(=O)c2ccc([N+](=O)[O-])cc2)cc(OC)c1OC,IC50,GTPase KRas,7.01 µM
same,inhibition,[1],inactive
same,inhibition,[2],Active
same,inhibition,[3],Active
same,inhibition,[4],inactive
same,inhibition,[5],inactive
same,fold change (FC),[6],1.89
same,fold change (FC),[7],1.92
same,fold change (FC),[8],2.57
same,fold change (FC),[9],2.65
same,fold change (FC),[10],1.31
same,fold change (FC),[11],1.76
same,fold change (FC),[12],2.85
same,fold change (FC),[13],2.8
same,inhibition,[14],inactive
same,inhibition,[15],Dose-dependent effect
same,inhibition,[16],Dose-dependent effect
COc1cc(/C=C/C(=O)c2ccccn2)cc(OC)c1OC,IC50,GTPase KRas,53 µM
